Assay results pooled from the literature.
CDK11B: Cyclin-dependent kinase 11B (CDK11B, Homo sapiens, UniProt P21127)
ALOX5: Polyunsaturated fatty acid 5-lipoxygenase (ALOX5, Homo sapiens, UniProt P09917)

Structure (SMILES)	target	test	setting	quantity	result
Cc1nn(C)cc1-c1nc2c(N3CCN(Cc4ccc(Cl)cc4)CC3)c(Cl)cnc2[nH]1	CDK11B	binding, competition with immobilised ligand	1 µM	remaining binding	100%
COc1ncccc1-c1cnn2ccc(N3CCN(C(=O)OC(C)C)CC3)nc12	CDK11B	binding, competition with immobilised ligand	1 µM	remaining binding	89%
CCN(CC)CCCC[C@H](NC(=O)[C@H](CC(C)C)NC(=O)[C@H](C)NC(=O)[C@H](Cc1ccccc1)NC(=O)c1ccc(C(C)(C)C)cc1)C(=O)N[C@@H](CO)C(=O)OC	Bromodomain-containing protein 4, BD2 (BRD4, Homo sapiens, UniProt O60885)	thermal stability, DSF	25 µM	ΔTm	0.2 °C
c1ccc(C(NCCNC(c2ccccc2)c2ccccc2)c2ccccc2)cc1	ALOX5	enzyme activity, inhibitor	10 µM	inhibition	99%
C#Cc1n[nH]c2c(-c3cn(C(C)c4ccccn4)c(=O)[nH]c3=O)cc(F)cc12 (stereo not drawn)	Protein kinase C alpha type (PRKCA, Homo sapiens, UniProt P17252)	enzyme activity, inhibitor	1 µM	inhibition	9.8%
COc1cc(Nc2ncc(F)c(Nc3ccc4c(n3)NC(=O)C(C)(C)O4)n2)cc(OC)c1OC	Mitogen-activated protein kinase kinase kinase 4 (MAP3K4, Homo sapiens, UniProt Q9Y6R4)	binding, competition with immobilised ligand	10 µM	inhibition	71%
C[C@H](C(=O)N[C@H]1COc2ccccc2[C@@H]1S(C)(=O)=O)c1ccc(F)cc1	ALOX5	enzyme activity, inhibitor	10 µM	inhibition	13%
Nc1ncc(-c2nc(N3CCOCC3)nc(N3CCOCC3)n2)c(C(F)F)n1	Serine/threonine-protein kinase ICK (CILK1, Homo sapiens, UniProt Q9UPZ9)	binding, competition with immobilised ligand	10 µM	remaining binding	72%
N#Cc1ccc(NCCNCC(=O)N2N=CCC2C#N)nc1 (stereo not drawn)	Dipeptidyl peptidase 8 (Homo sapiens, UniProt Q6V1X1)	enzyme activity, inhibitor	10 µM	inhibition	15%
